Results published in ChEMBL document CHEMBL5058577, “EUbOPEN Chemogenomics Library 2 (Multiplex)” (2022).

Tested on: U2OS
Assay: Multiplex assay against U2OS
Type: toxicity, cell-based
Conditions: human
Procedure, shortened: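 Tubulin, mitochondrial-mass and membrane-permeability phenotypes are per cents of healthy-nucleus cells. Cells were gated by CellPathfinder machine learning into Hoechst high-intensity objects or normal cells, normal cells into healthy, pyknosed or fragmented nuclei, and pyknosed cells into mitotic or apoptotic. Before that, live cells stained at seeding with Hoechst33342, BioTracker Green Microtubule Cytoskeleton Dye, MitoTracker Red and Annexin V Alexa Fluor 680 were imaged on a CQ1 microscope at 37°C and 5% CO2 after compound addition.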

[1] = 12 h, 1 µM, compound concentration 1 uM, replicate 1
[2] = 12 h, 1 µM, compound concentration 1 uM, replicate 2
[3] = 12 h, 10 µM, compound concentration 10 uM, replicate 1
[4] = 12 h, 10 µM, compound concentration 10 uM, replicate 2
[5] = 24 h, 1 µM, compound concentration 1 uM, replicate 1
[6] = 24 h, 1 µM, compound concentration 1 uM, replicate 2
[7] = 24 h, 10 µM, compound concentration 10 uM, replicate 1
[8] = 24 h, 10 µM, compound concentration 10 uM, replicate 2
[9] = 48 h, 1 µM, compound concentration 1 uM, replicate 1
[10] = 48 h, 1 µM, compound concentration 1 uM, replicate 2
[11] = 48 h, 10 µM, compound concentration 10 uM, replicate 1
[12] = 48 h, 10 µM, compound concentration 10 uM, replicate 2

C[C@H](NC(=O)c1c(C(F)F)nn(C)c1Oc1cccc(C(F)(F)F)c1)c1ccc(C(=O)O)cc1 [PALUPIPRANT]
Population Apoptotic (%) [1]: 60%
Population Fragmented Nuclei (%) [1]: 27%
Population Healthy Nuclei (%) [1]: 63%
Population Hoechst High Intensity Objects (%) [1]: 3%
Population Membrane Permeable-Phenotype (%) [1]: 4%
Population Mitochondria Different-Phenotype (%) [1]: 1%
Population Mitotic Cells (%) [1]: 39%
Population Normal (%) [1]: 96%
Population Pyknosed Nuclei (%) [1]: 8%
Population Tubulin-Different-Phenotype (%) [1]: 1%
Total Cell Count [1]: 266
Population Apoptotic (%) [2]: 91%
Population Fragmented Nuclei (%) [2]: 12%
Population Healthy Nuclei (%) [2]: 78%
Population Hoechst High Intensity Objects (%) [2]: 0%
Population Mitochondria Different-Phenotype (%) [2]: 0%
Population Mitotic Cells (%) [2]: 8%
Population Normal (%) [2]: 99%
Population Pyknosed Nuclei (%) [2]: 9%
Population Tubulin-Different-Phenotype (%) [2]: 2%
Total Cell Count [2]: 132
Population Apoptotic (%) [3]: 83%
Population Fragmented Nuclei (%) [3]: 28%
Population Healthy Nuclei (%) [3]: 62%
Population Hoechst High Intensity Objects (%) [3]: 3%
Population Membrane Permeable-Phenotype (%) [3]: 7%
Population Mitochondria Different-Phenotype (%) [3]: 4%
Population Mitotic Cells (%) [3]: 16%
Population Normal (%) [3]: 96%
Population Pyknosed Nuclei (%) [3]: 8%
Population Tubulin-Different-Phenotype (%) [3]: 5%
Total Cell Count [3]: 293
Population Apoptotic (%) [4]: 100%
Population Fragmented Nuclei (%) [4]: 13%
Population Healthy Nuclei (%) [4]: 77%
Population Membrane Permeable-Phenotype (%) [4]: 5%
Population Mitochondria Different-Phenotype (%) [4]: 2%
Population Mitotic Cells (%) [4]: 0%
Population Tubulin-Different-Phenotype (%) [4]: 2%
Total Cell Count [4]: 117
Population Apoptotic (%) [5]: 87%
Population Fragmented Nuclei (%) [5]: 20%
Population Healthy Nuclei (%) [5]: 72%
Population Hoechst High Intensity Objects (%) [5]: 2%
Population Membrane Permeable-Phenotype (%) [5]: 4%
Population Mitochondria Different-Phenotype (%) [5]: 1%
Population Mitotic Cells (%) [5]: 12%
Population Normal (%) [5]: 97%
Population Pyknosed Nuclei (%) [5]: 7%
Population Tubulin-Different-Phenotype (%) [5]: 3%
Total Cell Count [5]: 316
Population Apoptotic (%) [6]: 94%
Population Fragmented Nuclei (%) [6]: 14%
Population Healthy Nuclei (%) [6]: 73%
Population Hoechst High Intensity Objects (%) [6]: 1%
Population Membrane Permeable-Phenotype (%) [6]: 5%
Population Mitochondria Different-Phenotype (%) [6]: 0%
Population Mitotic Cells (%) [6]: 5%
Population Normal (%) [6]: 98%
Population Pyknosed Nuclei (%) [6]: 11%
Population Tubulin-Different-Phenotype (%) [6]: 5%
Total Cell Count [6]: 147
Population Apoptotic (%) [7]: 91%
Population Fragmented Nuclei (%) [7]: 18%
Population Healthy Nuclei (%) [7]: 74%
Population Hoechst High Intensity Objects (%) [7]: 2%
Population Membrane Permeable-Phenotype (%) [7]: 5%
Population Mitochondria Different-Phenotype (%) [7]: 3%
Population Mitotic Cells (%) [7]: 8%
Population Normal (%) [7]: 97%
Population Pyknosed Nuclei (%) [7]: 7%
Population Tubulin-Different-Phenotype (%) [7]: 1%
Total Cell Count [7]: 339
Population Fragmented Nuclei (%) [8]: 13%
Population Healthy Nuclei (%) [8]: 77%
Population Mitochondria Different-Phenotype (%) [8]: 1%
Population Pyknosed Nuclei (%) [8]: 8%
Population Tubulin-Different-Phenotype (%) [8]: 0%
Total Cell Count [8]: 139
Population Apoptotic (%) [9]: 82%
Population Fragmented Nuclei (%) [9]: 15%
Population Healthy Nuclei (%) [9]: 73%
Population Hoechst High Intensity Objects (%) [9]: 2%
Population Membrane Permeable-Phenotype (%) [9]: 3%
Population Mitochondria Different-Phenotype (%) [9]: 1%
Population Mitotic Cells (%) [9]: 17%
Population Normal (%) [9]: 97%
Population Pyknosed Nuclei (%) [9]: 11%
Population Tubulin-Different-Phenotype (%) [9]: 1%
Total Cell Count [9]: 426
Population Apoptotic (%) [10]: 92%
Population Healthy Nuclei (%) [10]: 70%
Population Hoechst High Intensity Objects (%) [10]: 0%
Population Mitochondria Different-Phenotype (%) [10]: 0%
Population Mitotic Cells (%) [10]: 7%
Population Normal (%) [10]: 99%
Population Pyknosed Nuclei (%) [10]: 13%
Population Tubulin-Different-Phenotype (%) [10]: 2%
Total Cell Count [10]: 207
Population Apoptotic (%) [11]: 91%
Population Fragmented Nuclei (%) [11]: 18%
Population Healthy Nuclei (%) [11]: 73%
Population Hoechst High Intensity Objects (%) [11]: 2%
Population Membrane Permeable-Phenotype (%) [11]: 5%
Population Mitochondria Different-Phenotype (%) [11]: 3%
Population Mitotic Cells (%) [11]: 8%
Population Normal (%) [11]: 97%
Population Pyknosed Nuclei (%) [11]: 7%
Population Tubulin-Different-Phenotype (%) [11]: 3%
Total Cell Count [11]: 463
Population Apoptotic (%) [12]: 85%
Population Fragmented Nuclei (%) [12]: 14%
Population Healthy Nuclei (%) [12]: 79%
Population Hoechst High Intensity Objects (%) [12]: 1%
Population Membrane Permeable-Phenotype (%) [12]: 1%
Population Mitochondria Different-Phenotype (%) [12]: 1%
Population Mitotic Cells (%) [12]: 14%
Population Normal (%) [12]: 98%
Population Pyknosed Nuclei (%) [12]: 6%
Population Tubulin-Different-Phenotype (%) [12]: 0%
Total Cell Count [12]: 223
